# Data published in ChEMBL document CHEMBL1932913, “Synthesis and antitumor evaluation of some new 1,3,4-oxadiazole-based heterocycles” (Eur J Med Chem, 2012).
# The source made the active and inactive calls. No cut-off for these calls is given here.
# How the values were obtained:
# WI-38 = test: Cytotoxicity against human WI38 cells after 96 hrs by MTT assay; assay type: cell-based; conditions: WI-38, 96 h
# In short: (§1)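 Cells from ATCC, batch cultured 10 d, seeded at 10 × 10³ cells/well in RPMI-1640 with fetal bovine serum, attached 24 h at 37 °C, 5% CO₂. Serum-free medium, then test samples at final 1000, 500, 200, 100, 50, 20, 10 (DMSO ≤1% v/v); 96 h incubation. Formazan read-out against untreated controls; 5-fluorouracil positive control; IC50 from dose–response curve.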
# HepG2 = test: Cytotoxicity against human HepG2 cells after 96 hrs by MTT assay; assay type: functional, cell-based; conditions: HepG2, 96 h; in short: as §1
# Vero = test: Cytotoxicity against african green monkey Vero cells after 96 hrs by MTT assay; assay type: cell-based; conditions: Chlorocebus sabaeus; in short: as §1
# MCF7 = test: Cytotoxicity against human MCF7 cells after 96 hrs by MTT assay; assay type: functional, cell-based; conditions: MCF7, 96 h; in short: as §1
# Nucleic Acid = test: Protection against bleomycin-iron complex-induced DNA damage using EDTA after 1 hr by thiobarbituric acid method; assay type: nucleic-acid assay
# In short: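 Bleomycin DNA-damage assay, 1.0 ml final: DNA 0.2 mg/ml, bleomycin 0.05 mg/ml, FeCl₃ 0.025 mM, MgCl₂ 5 mM, KH₂PO₄–KOH pH 7.0 30 mM, sample 0.1 mg/ml in MeOH (ascorbic acid 0.24 mM reference). 37 °C for 1 h; stopped with EDTA; TBA plus HCl, 80 °C 15 min; absorbance read. Three experiments, mean ± S.E.M.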
Structure (SMILES),IC50 (WI-38) [µg/mL],IC50 (HepG2) [µg/mL],IC50 (Vero) [µg/mL],IC50 (MCF7) [µg/mL],Activity (Nucleic Acid)
O=c1[nH]cc(F)c(=O)[nH]1 [FLUOROURACIL],3.2,,,,
N#C/C(=C/c1cn(-c2ccccc2)nc1-c1ccccc1)c1nnc(NC(=O)c2ccccc2)o1,24.1,38.1,39.6,37.4,
O=C(Nc1nnc(-c2nc3c(ccc4ccccc43)oc2=O)o1)c1ccccc1,181,190,189,222,
COc1ccc(/C=C(/C#N)c2nnc(NC(=O)c3ccccc3)o2)cc1,71.2,69.5,95.6,49.9,
Nc1n[nH]c(Nc2ccccc2)c1-c1nnc(NC(=O)c2ccccc2)o1,38.4,33.7,36.3,38.3,
Cc1c(/C=c2/c(=O)s/c(=C(\C#N)c3nnc(NC(=O)c4ccccc4)o3)n2-c2ccccc2)c(=O)n(-c2ccccc2)n1C,175,146,170,167,
NC1=Nn2c(nnc2NC(=O)c2ccccc2)C1,65,65.6,69.8,66.8,
O=C(Nc1nnc(-c2cc3ccccc3oc2=O)o1)c1ccccc1,35.8,35.6,34.5,32.6,
Nc1c(C(=O)c2ccccc2)sc(Nc2ccccc2)c1-c1nnc(NC(=O)c2ccccc2)o1,89.6,90.7,101,100,
CS/C(Nc1ccccc1)=C(\C#N)c1nnc(NC(=O)c2ccccc2)o1,98.7,125,132,107,
N#C/C(c1nnc(NC(=O)c2ccccc2)o1)=c1\sc(=O)/c(=C/c2cn(-c3ccccc3)nc2-c2ccccc2)n1-c1ccccc1,340,250,257,411,
O=C(Nc1nnc(-c2nc3ccc4ccccc4c3oc2=O)o1)c1ccccc1,90.9,111,95.4,96.9,
N#C/C(=C1\SC(=O)CN1c1ccccc1)c1nnc(NC(=O)c2ccccc2)o1,52.4,51.2,50.3,69.2,
N#C/C(=C(\S)Nc1ccccc1)c1nnc(NC(=O)c2ccccc2)o1,84.6,100,82.4,77.5,
Nc1nn(-c2ccccc2)c(Nc2ccccc2)c1-c1nnc(NC(=O)c2ccccc2)o1,90.5,98.7,98.8,99.1,
N#CCc1nnc(NC(=O)c2ccccc2)o1,24.4,21.2,30.3,39.2,Active
CC1=CS/C(=C(\C#N)c2nnc(NC(=O)c3ccccc3)o2)N1c1ccccc1,17.3,12.4,15.8,25.8,Active
CC(=O)c1sc(Nc2ccccc2)c(-c2nnc(NC(=O)c3ccccc3)o2)c1N,84.6,70.2,76.4,75.5,
